Test results reported in ChEMBL document CHEMBL5107954, “Potency and metabolic stability: a molecular hybrid case in the design of novel PF74-like small molecules targeting HIV-1 capsid protein” (RSC Med Chem, 2021).

Experiments:
[1] = test system: Human immunodeficiency virus 1; assay: Binding affinity to HIV-1 capsid protein 121 expressed in Escherichia coli BL21 (DE3) cells assessed as change in melting temperature at 20 uM measured every 10 sec by RT-PCR based thermal shift assay
Summary of the method: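 Crosslinked hexameric CA A14C/E45C/W184A/M185A (CA121), purified protein at 7.5 μM in 50 mM sodium phosphate pH 8.0 with 1× Sypro Orange; compound 20 μM or DMSO control, 1% DMSO final. Heated 25 to 95 °C at 0.2 °C per 10 s in a real-time PCR instrument; fluorescence Ex 475–500, Em 520–590 nm. ΔTm is the hexamer melting point with compound minus DMSO control.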

[2] = Cytotoxicity against human TZM cells expressing GFP assessed as inhibition of cell growth incubated for 72 hrs by XTT assay; assay type: toxicity, cell-based
Summary of the method: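 TZM-GFP cells at 1 × 10^4 cells/well were exposed continuously to increasing compound concentrations for 72 h. Viable cells were read by XTT. CC50 came from a log(inhibitor) vs. normalized response, variable-slope curve fit. Run in duplicate, ≥2 independent experiments, mean ± SD.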

[3] = (§1) Antiviral activity against wild type HIV1 NL4-3 infected in human TZM cells expressing GFP assessed as inhibition of viral LTR-activated GFP expression preincubated with compound for 24 hrs followed by viral infection and measured after 48 hrs; assay type: functional, cell-based; conditions: Human immunodeficiency virus 1, NL4-3, TZM
Summary of the method: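 TZM-GFP cells at 1 × 10^4 cells/well were treated with increasing compound concentrations, then infected 24 h later with HIV-1 NL4-3 at MOI 0.1. After 48 h, GFP-positive cells were counted by imaging and compared with DMSO controls. EC50 came from a log(inhibitor) vs. normalized response, variable-slope fit. Run in duplicate, ≥2 independent experiments, mean ± SD.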

[4] = Metabolic stability in human liver microsomes assessed as half-life at 1 uM measured upto 15 mins in the presence of NADPH as co-factor by LC-MS/MS analysis; assay type: ADME, Microsome
[5] = Metabolic stability in mouse liver microsomes assessed as half-life at 1 uM measured upto 15 mins in the presence of NADPH as co-factor by LC-MS/MS analysis; assay type: ADME, Microsome
[6] = as §1, with “Potency index, ratio of test compound EC50 to PF74 EC50 for antiviral” for “Antiviral”; assay type: functional, Human immunodeficiency virus 1; conditions: time 72 hrs
[7] = Metabolic stability in human liver microsomes assessed as half-life measured upto 60 mins in the presence of NADPH as co-factor by LC-MS/MS analysis; assay type: ADME, Microsome

| half-life [7] | SMILES | ΔTm [1] | CC50 at 72 h [2] | EC50 [3] | half-life at 1 µM [4] | half-life at 1 µM [5] | Ratio EC50 [6] |
| --- | --- | --- | --- | --- | --- | --- | --- |
| – | CN(C(=O)[C@H](Cc1ccccc1)NC(=O)CN1CCN(C(=O)c2cccc(S(=O)(=O)F)c2)CC1=O)c1ccc(Cl)cc1 | 1.1 °C | > 50 µM | > 20 µM | – | – | – |
| – | CN(C(=O)[C@H](Cc1ccccc1)NC(=O)CN1CCN(C(=O)c2ccccc2Br)CC1)c1ccc(Cl)cc1 | 0.7 °C | > 50 µM | 20 µM | – | – | – |
| – | CN(C(=O)[C@H](Cc1ccccc1)NC(=O)CN1CCN(C(=O)c2ccc([N+](=O)[O-])cc2)CC1=O)c1ccc(Cl)cc1 | 1.5 °C | > 50 µM | > 20 µM | – | – | – |
| – | Cc1[nH]c2ccccc2c1CC(=O)N[C@@H](Cc1ccccc1)C(=O)N(C)c1ccccc1 | 6.9 °C | > 50 µM | – | – | – | – |
| – | CN(C(=O)[C@H](Cc1ccccc1)NC(=O)CN1CCN(C(=O)c2ccc(C(F)(F)F)cc2)CC1=O)c1ccc(Cl)cc1 | 0.5 °C | > 50 µM | > 20 µM | – | – | – |
| – | CN(C(=O)[C@H](Cc1ccccc1)NC(=O)CN1CCN(C(=O)c2ccccc2F)CC1=O)c1ccc(Cl)cc1 | 1.6 °C | > 50 µM | 9.5 µM | 4.1 min | 0.9 min | – |
| – | CN(C(=O)[C@H](Cc1ccccc1)NC(=O)CN1CCN(C(=O)c2cccc(F)c2)CC1=O)c1ccc(Cl)cc1 | 1.7 °C | > 50 µM | 13.3 µM | – | – | – |
| – | CN(C(=O)[C@H](Cc1ccccc1)NC(=O)CN1CCN(C(=O)c2c[nH]c3ccccc23)CC1=O)c1ccc(Cl)cc1 | 0.3 °C | > 50 µM | > 20 µM | – | – | – |
| – | CN(C(=O)[C@H](Cc1ccccc1)NC(=O)CN1CCN(C(=O)c2cccc(C#N)c2)CC1=O)c1ccc(Cl)cc1 | 1.5 °C | > 50 µM | 12.9 µM | – | – | – |
| – | CN(C(=O)[C@H](Cc1ccccc1)NC(=O)CN1CCN(C(=O)c2ccccc2C#N)CC1=O)c1ccc(Cl)cc1 | 2.1 °C | > 50 µM | 7.5 µM | – | – | – |
| – | CN(C(=O)[C@H](Cc1ccccc1)NC(=O)CN1CCN(C(=O)c2ccccc2[N+](=O)[O-])CC1=O)c1ccc(Cl)cc1 | 2.6 °C | > 50 µM | 2.7 µM | 3.8 min | 0.9 min | – |
| – | CN(C(=O)[C@H](Cc1ccccc1)NC(=O)CN1CCN(C(=O)c2ccccc2Cl)CC1=O)c1ccc(Cl)cc1 | 1.5 °C | > 50 µM | 6.4 µM | 6.2 min | 1.1 min | – |
| – | CN(C(=O)[C@H](Cc1ccccc1)NC(=O)CN1CCN(C(=O)c2ccc(Br)cc2)CC1=O)c1ccc(Cl)cc1 | 0.8 °C | > 50 µM | 10.2 µM | – | – | – |
| – | CN(C(=O)[C@H](Cc1ccccc1)NC(=O)CN1CCN(C(=O)c2ccccc2C(F)(F)F)CC1=O)c1ccc(Cl)cc1 | 1.4 °C | > 50 µM | 7.2 µM | – | – | – |
| – | CN(C(=O)[C@H](Cc1ccccc1)NC(=O)CN1CCN(C(=O)c2cccc(Cl)n2)CC1=O)c1ccc(Cl)cc1 | 1.1 °C | > 50 µM | 7.7 µM | 3.6 min | 1 min | – |
| – | CN(C(=O)[C@H](Cc1ccccc1)NC(=O)CN1CCN(C(=O)c2cccc(C(F)(F)F)c2)CC1=O)c1ccc(Cl)cc1 | 0.3 °C | > 50 µM | > 20 µM | – | – | – |
| – | CN(C(=O)[C@H](Cc1ccccc1)NC(=O)CN1CCN(C(=O)c2cn[nH]c2)CC1=O)c1ccc(Cl)cc1 | 1.3 °C | > 50 µM | > 20 µM | – | – | – |
| – | CN(C(=O)[C@H](Cc1ccccc1)NC(=O)CN1CCN(C(=O)c2cccc(O)c2)CC1=O)c1ccc(Cl)cc1 | 0.8 °C | > 50 µM | > 20 µM | – | – | – |
| – | CN(C(=O)[C@H](Cc1ccccc1)NC(=O)CN1CCN(C(=O)c2ccc(C#N)cc2)CC1=O)c1ccc(Cl)cc1 | 1.7 °C | > 50 µM | 11 µM | – | – | – |
| – | CN(C(=O)[C@H](Cc1ccccc1)NC(=O)COn1nnc2cccnc21)c1ccc(Cl)cc1 | 1 °C | > 50 µM | 5.2 µM | 0.8 min | 0.5 min | – |

| half-life [7] | SMILES | ΔTm [1] | CC50 at 72 h [2] | EC50 [3] | half-life at 1 µM [4] | half-life at 1 µM [5] | Ratio EC50 [6] |
| --- | --- | --- | --- | --- | --- | --- | --- |
| – | CN(C(=O)[C@H](Cc1ccccc1)NC(=O)CN1CCNCC1=O)c1ccc(Cl)cc1 | 0.1 °C | > 50 µM | > 20 µM | – | – | – |
| – | CN(C(=O)[C@H](Cc1ccccc1)NC(=O)Cn1ccc(C(F)(F)F)c(Oc2cc(Cl)cc(C(=O)O)c2)c1=O)c1ccc(Cl)cc1 | 1.9 °C | > 50 µM | > 20 µM | – | – | – |
| – | CN(C(=O)[C@H](Cc1ccccc1)NC(=O)CN1CCN(C(=O)c2cccc(Br)c2)CC1=O)c1ccc(Cl)cc1 | 1.1 °C | > 50 µM | 9 µM | 4.8 min | 1.4 min | – |
| – | CN(C(=O)[C@H](Cc1ccccc1)NC(=O)CN1CCN(C(=O)c2ccccn2)CC1=O)c1ccc(Cl)cc1 | 0.8 °C | > 50 µM | 12.7 µM | – | – | – |
| – | CN(C(=O)[C@H](Cc1ccccc1)NC(=O)CN1CCN(C(=O)c2ccc(F)cc2)CC1=O)c1ccc(Cl)cc1 | 1.3 °C | > 50 µM | 11.5 µM | – | – | – |
| – | CN(C(=O)[C@H](Cc1ccccc1)NC(=O)CN1CCN(C(=O)c2ccc(N)cc2)CC1=O)c1ccc(Cl)cc1 | 0.5 °C | > 50 µM | > 20 µM | – | – | – |
| – | CN(C(=O)[C@H](Cc1ccccc1)NC(=O)CN1CCN(C(=O)c2cccc(Cl)c2)CC1=O)c1ccc(Cl)cc1 | 1 °C | > 50 µM | 10.2 µM | – | – | – |
| – | CN(C(=O)[C@H](Cc1ccccc1)NC(=O)CN1CCN(C(=O)c2ccncc2)CC1=O)c1ccc(Cl)cc1 | 0.7 °C | > 50 µM | 15.6 µM | – | – | – |
| – | CN(C(=O)[C@H](Cc1ccccc1)NC(=O)CN1CCN(C(=O)c2ccccc2Br)CC1=O)c1ccc(Cl)cc1 | 1.1 °C | > 50 µM | 3.8 µM | 7.9 min | 1.8 min | – |
| – | CN(C(=O)[C@H](Cc1ccccc1)NC(=O)CN1CCN(C(=O)c2cccc(N)c2)CC1=O)c1ccc(Cl)cc1 | 0.3 °C | > 50 µM | > 20 µM | – | – | – |
| 36 min | CN(C(=O)[C@H](Cc1ccccc1)NC(=O)CNC(=O)c1ccccc1)c1ccc(Cl)cc1 | – | – | 0.88 µM | – | – | 1.4 |
| – | CN(C(=O)[C@H](Cc1ccccc1)NC(=O)CN1CCN(C(=O)c2cccnc2)CC1=O)c1ccc(Cl)cc1 | 0.7 °C | > 50 µM | 12.5 µM | – | – | – |
| – | CN(C(=O)[C@H](Cc1ccccc1)NC(=O)CN1CCN(C(=O)c2ccccc2O)CC1=O)c1ccc(Cl)cc1 | 0.8 °C | > 50 µM | > 20 µM | – | – | – |
| – | CN(C(=O)[C@H](Cc1ccccc1)NC(=O)CN1CCN(C(=O)c2ccc(O)cc2)CC1=O)c1ccc(Cl)cc1 | 0.7 °C | > 50 µM | > 20 µM | – | – | – |
| – | CN(C(=O)[C@H](Cc1ccccc1)NC(=O)CN1CCN(C(=O)c2ccccc2)CC1=O)c1ccc(Cl)cc1 | 0.7 °C | > 50 µM | > 20 µM | – | – | – |
| – | CN(C(=O)[C@H](Cc1ccccc1)NC(=O)CN1CCN(C(=O)c2ccc(Cl)cc2)CC1=O)c1ccc(Cl)cc1 | 1.3 °C | > 50 µM | 9.2 µM | 7.5 min | 1.3 min | – |
| – | CN(C(=O)[C@H](Cc1ccccc1)NC(=O)CN1CCN(C(=O)c2cccc([N+](=O)[O-])c2)CC1=O)c1ccc(Cl)cc1 | 1.5 °C | > 50 µM | 9.3 µM | 2.6 min | 0.8 min | – |
| – | CN(C(=O)[C@H](Cc1ccccc1)NC(=O)CN1CCN(C(=O)c2ccc(S(=O)(=O)F)cc2)CC1=O)c1ccc(Cl)cc1 | 0.8 °C | > 50 µM | > 20 µM | – | – | – |
| – | CN(C(=O)[C@H](Cc1ccccc1)NC(=O)CN1CCN(C(=O)c2ccccc2N)CC1=O)c1ccc(Cl)cc1 | 0.7 °C | > 50 µM | 4.5 µM | 4.4 min | 1.3 min | – |
